Tests used:
P388 [1] = test: (§1) Activity against P-388 murine leukemia cells expressed as average weight change at a dose of 12.8 mg/kg per inj.; assay type: functional
P388 [2] = test: Activity against P-388 murine leukemia cells expressed as median survival time (MST treated/MST control) at a dose of 4.8 mg/kg per inj.; assay type: functional
Outline: (§2)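 P-388 leukemia in vivo: 10^6 ascites cells implanted ip into female CDF1 mice. Six mice per mitosane dose, 10 saline-injected controls, and a concurrent mitomycin C group of six mice per dose. Median survival time recorded; %T/C = MST treated/MST control × 100. 30-day survivors counted. Minimum effective dose set at %T/C 125.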

P388 [3] = test: Activity against P-388 murine leukemia cells expressed as median survival time (MST treated/MST control) at a dose of 25.6 mg/kg per inj.; assay type: functional; outline: as §2
P388 [4] = test: (§3) Activity against P-388 murine leukemia cells expressed as average weight change at a dose of 25.6 mg/kg per inj.; assay type: functional
P388 [5] = test: Activity against P-388 murine leukemia cells expressed as median survival time (MST treated/MST control) at a dose of 12.8 mg/kg per inj.; assay type: functional; outline: as §2
P388 [6] = test: (§4) Activity against P-388 murine leukemia cells expressed as average weight change at a dose of 6.4 mg/kg per inj.; assay type: functional, Mus musculus
P388 [7] = test: Activity against P-388 murine leukemia cells expressed as median survival time (MST treated/MST control) at a dose of 6.4 mg/kg per inj.; assay type: functional, Mus musculus; outline: as §2
P388 [8] = test: (§5) Activity against P-388 murine leukemia cells expressed as average weight change at a dose of 3.2 mg/kg per inj.; assay type: functional, Mus musculus
P388 [9] = test: Activity against P-388 murine leukemia cells expressed as average weight change at a dose of 1.6 mg/kg per inj.; assay type: functional, Mus musculus
P388 [10] = test: Activity against P-388 murine leukemia cells at a dose of 3.2 mg/kg per inj.; assay type: functional, Mus musculus; outline: as §2
P388 [11] = test: Activity against P-388 murine leukemia cells expressed as median survival time (MST treated/MST control) at a dose of 3.2 mg/kg per inj.; assay type: functional, Mus musculus; outline: as §2
P388 [12] = test: Activity against P-388 murine leukemia cells expressed as median survival time (MST treated/MST control) at a dose of 1.6 mg/kg per inj.; assay type: functional, Mus musculus; outline: as §2
P388 [13] = test: Activity against P-388 murine leukemia cells at a dose of 4.8 mg/kg per inj.; assay type: functional, Mus musculus; outline: as §2
P388 [14] = test: as §1; assay type: functional, organism-based; details: Mus musculus
Outline: (§6)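 P-388 leukemia in vivo: 10^6 ascites cells implanted ip in female CDF1 mice. Six mice per dose level; 10 saline-injected controls. A parallel group of six mice per dose received mitomycin C in the same experiment as a reference. Tested at Bristol-Myers.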

P388 [15] = test: as §3; assay type: functional, organism-based; details: Mus musculus; outline: as §6
P388 [16] = test: as §4; assay type: functional, organism-based; details: Mus musculus; outline: as §6
P388 [17] = test: as §5; assay type: functional, organism-based; details: Mus musculus; outline: as §6
P388 [18] = test: Activity against P-388 murine leukemia celLS at a dose of 3.2 mg/kg per inj.; assay type: functional, Mus musculus; outline: as §2
P388 [19] = test: Activity against P-388 murine leukemia cells expressed as average weight change at a dose of 0.8 mg/kg per inj.; assay type: functional, Mus musculus
P388 [20] = test: Activity against P-388 murine leukemia cells expressed as average weight change at a dose of 0.2 mg/kg per inj.; assay type: functional, Mus musculus
P388 [21] = test: Activity against P-388 murine leukemia cells expressed as median survival time (MST treated/MST control) at a dose of 0.8 mg/kg per inj.; assay type: functional, Mus musculus; outline: as §2
P388 [22] = test: Activity against P-388 murine leukemia cells expressed as median survival time (MST treated/MST control) at a dose of 0.2 mg/kg per inj.; assay type: functional, Mus musculus; outline: as §2
P388 [23] = test: Activity against P-388 murine leukemia cells expressed as median survival time (MST treated/MST control) at a dose of 0.4 mg/kg per inj.; assay type: functional, Mus musculus; outline: as §2
P388 [24] = test: Activity against P-388 murine leukemia cells expressed as average weight change at a dose of 0.4 mg/kg per inj.; assay type: functional, Mus musculus

In the case of “Platinium II Complex N7-[2-(2-Pyridyl)ethyl]mitomycin C”, the Activity (P388 [1]; Mus musculus) is reported as 0.5 g, the T/C (P388 [2]; Mus musculus) is reported as 230% and the MST (P388 [3]; Mus musculus) is reported as 125. For the same molecule, the Activity (P388 [4]; Mus musculus) was -0.2 g and the MST (P388 [5]; Mus musculus) was 110.

`CO[C@@]12C(COC(N)=O)C3=C(C(=O)C(C)=C(NCCN4CCNCC4)C3=O)N1CC1NC12` (stereo not given in full) gave an Activity (P388 [1]) of 1.2 g, a T/C (P388 [2]) of 213% and an Activity (P388 [6]) of 2.1 g. It also gave an MST (P388 [3]) of 138, an Activity (P388 [4]) of -0.6 g and an MST (P388 [5]) of 125. It also gave an MST (P388 [7]) of 113.

For `COC1c2c(COC(=N)[O-])c3c(n2CC1N)C(=O)C(C)=C(N)C3=O.Cl.[Zn+]` (stereo not given), the Activity (P388 [8]) was 2 g, the Activity (P388 [9]) was 0.5 g and the Activity (P388 [1]) was 0.4 g. It also gave a T/C (P388 [10]) of 194%, an Activity (P388 [6]) of 0.7 g and an MST (P388 [3]) of 178. It also gave an Activity (P388 [4]) of -0.7 g, an MST (P388 [11]) of 139 and an MST (P388 [5]) of 144. It also gave an MST (P388 [7]) of 133 and an MST (P388 [12]) of 122.

In the case of `COC1c2c(COC(N)=O)c3c(n2CC1N)C(=O)C(C)=C(N)C3=O.Cl` (stereo not given), the Activity (P388 [1]) is reported as 0.4 g, the Activity (P388 [6]) is reported as 1.9 g and the MST (P388 [3]) is reported as 130. For the same molecule, the Activity (P388 [4]) was 0.6 g, the T/C (P388 [13]) was greater than 165% and the MST (P388 [5]) was 115. It also gave an MST (P388 [7]) of 110.

Molecule “2-amino-9-(2-carbamoyloxomethyl)-1-methoxy-6-methyl-5,8-dioxo-2,3,5,8-tetrahydro-1H-pyrrolo[1,2-a]indol-7-yl(dichlorocopper)ammonium; Copper chloride” has a T/C (P388 [10]; Mus musculus) of 100%, an Activity (P388 [14]) of 0.3 g and an Activity (P388 [15]) of -3.1 g. The Activity (P388 [16]) was 0.8 g, the Activity (P388 [17]) was 0.9 g and the MST (P388 [11]; Mus musculus) was 100. For the same molecule, the MST (P388 [5]; Mus musculus) was 100 and the MST (P388 [7]; Mus musculus) was 100.

`CO[C@@]12[C@H](COC(N)=O)C3=C(C(=O)C(C)=C(NCCc4ccccn4)C3=O)N1C[C@@H]1N[C@@H]12.Cl.Cl.[Zn+2]` was tested, and the Activity (P388 [8]) was 0.1 g, the T/C (P388 [18]) was 194% and the Activity (P388 [9]) was 0.8 g. It also gave an Activity (P388 [1]) of -0.4 g, an Activity (P388 [6]) of -0.6 g and an MST (P388 [3]) of 161. For the same molecule, the Activity (P388 [4]) was -1.3 g, the MST (P388 [11]) was 133 and the MST (P388 [5]) was 156. For the same molecule, the MST (P388 [7]) was 139 and the MST (P388 [12]) was 122.

`CO[C@@]12C(COC(N)=O)C3=C(C(=O)C(C)=C(NCCc4ccccn4)C3=O)N1CC1NC12` (stereo not given in full) was tested, and the Activity (P388 [8]) was -0.9 g, the Activity (P388 [19]) was -0.3 g and the Activity (P388 [20]) was -0.5 g. For the same molecule, the MST (P388 [21]) was 138, the Activity (P388 [9]) was -0.4 g and the Activity (P388 [1]) was -1.8 g. For the same molecule, the T/C (P388 [10]) was 319%, the MST (P388 [22]) was 125 and the MST (P388 [23]) was 125. It also gave an Activity (P388 [6]) of -1.1 g, an MST (P388 [3]) greater than 375 and an Activity (P388 [4]) of -2.7 g. The MST (P388 [11]) was 163, the Activity (P388 [24]) was -0.6 g and the MST (P388 [5]) was 256. The MST (P388 [7]) was 213 and the MST (P388 [12]) was 163.

“3-[6-(1,1-copperdichloro-1H,2H,3H,4H-pyrido[1,2-c]pyrimidin-9-ium-2-yl)-8a-methoxy-5-methyl-4,7-dioxo-(8aR)-1,1a,2,4,7,8,8a,8b-octahydroazireno[3',2':3,4]pyrrolo[1,2-a]indol-8-yl]methyloxocarboxamide” was tested, and the av wt change (P388 [14]) was 0.2 g, the av wt change (P388 [15]) was -1.4 g and the MST (P388 [3]; Mus musculus) was 128. For the same molecule, the MST (P388 [5]; Mus musculus) was 122.

`CO[C@@]12[C@H](COC(N)=O)C3=C(C(=O)C(C)=C(NCCN4CCNCC4)C3=O)N1C[C@@H]1N[C@@H]12.Cl.Cl.[Zn+2]` showed an Activity (P388 [1]) of 1.2 g, a T/C (P388 [2]) of 213% and an MST (P388 [3]) of 100. The Activity (P388 [4]) was -0.6 g and the MST (P388 [5]) was 90.
